Experimental data: paper PMC7261135 (Journal of medicinal chemistry, 2020)
Read-outs that look alike come from different tables or passages of the source.

Tests used:
[1] = in vitro plasma stability; assay type: in vitro ADME; conditions: rat plasma (rat serum)
Procedure, shortened: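 Test compound incubated in rat serum, with diltiazem run alongside as assay QC control.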

[2] = solution stability at pH 5.0, 7.4, 9.4; assay type: physicochemical
[3] = biological target: T1, mGluR4 (Homo sapiens, UniProt Q14833); assay: competitive binding assay with [^3H]4 in mGluR4 transfected CHO cells
T1 sequence (Q14833 33-912): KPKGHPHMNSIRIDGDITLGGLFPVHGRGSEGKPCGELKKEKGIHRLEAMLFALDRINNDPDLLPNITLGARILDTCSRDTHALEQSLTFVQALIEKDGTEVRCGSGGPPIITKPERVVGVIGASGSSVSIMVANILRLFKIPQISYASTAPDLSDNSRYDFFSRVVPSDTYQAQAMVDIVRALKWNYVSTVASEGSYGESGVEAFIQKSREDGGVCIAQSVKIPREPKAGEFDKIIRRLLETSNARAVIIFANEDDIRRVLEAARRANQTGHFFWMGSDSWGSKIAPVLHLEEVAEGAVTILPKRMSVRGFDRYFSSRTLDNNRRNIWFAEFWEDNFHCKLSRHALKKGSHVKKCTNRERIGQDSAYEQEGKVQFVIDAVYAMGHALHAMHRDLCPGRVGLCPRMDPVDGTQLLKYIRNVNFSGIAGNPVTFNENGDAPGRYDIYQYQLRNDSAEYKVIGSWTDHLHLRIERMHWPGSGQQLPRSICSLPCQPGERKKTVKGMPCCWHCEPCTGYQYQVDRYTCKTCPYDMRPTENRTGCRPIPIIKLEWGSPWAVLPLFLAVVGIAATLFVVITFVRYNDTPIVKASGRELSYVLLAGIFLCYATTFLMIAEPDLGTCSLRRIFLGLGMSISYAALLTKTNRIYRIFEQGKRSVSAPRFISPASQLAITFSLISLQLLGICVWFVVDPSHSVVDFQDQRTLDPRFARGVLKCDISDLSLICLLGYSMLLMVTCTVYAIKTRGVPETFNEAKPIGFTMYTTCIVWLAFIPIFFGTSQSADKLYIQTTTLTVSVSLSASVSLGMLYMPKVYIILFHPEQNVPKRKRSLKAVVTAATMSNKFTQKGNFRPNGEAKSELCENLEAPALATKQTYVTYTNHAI

[4] = liver microsomal stability; assay type: in vitro ADME, rat
[5] = biological target: T2, mGluR4 (Rattus norvegicus, UniProt P31423); assay: PET blocking studies of [^18F]15 binding; assay type: in vivo, Sprague Dawley rats; conditions: rats
T2 sequence (P31423 33-912): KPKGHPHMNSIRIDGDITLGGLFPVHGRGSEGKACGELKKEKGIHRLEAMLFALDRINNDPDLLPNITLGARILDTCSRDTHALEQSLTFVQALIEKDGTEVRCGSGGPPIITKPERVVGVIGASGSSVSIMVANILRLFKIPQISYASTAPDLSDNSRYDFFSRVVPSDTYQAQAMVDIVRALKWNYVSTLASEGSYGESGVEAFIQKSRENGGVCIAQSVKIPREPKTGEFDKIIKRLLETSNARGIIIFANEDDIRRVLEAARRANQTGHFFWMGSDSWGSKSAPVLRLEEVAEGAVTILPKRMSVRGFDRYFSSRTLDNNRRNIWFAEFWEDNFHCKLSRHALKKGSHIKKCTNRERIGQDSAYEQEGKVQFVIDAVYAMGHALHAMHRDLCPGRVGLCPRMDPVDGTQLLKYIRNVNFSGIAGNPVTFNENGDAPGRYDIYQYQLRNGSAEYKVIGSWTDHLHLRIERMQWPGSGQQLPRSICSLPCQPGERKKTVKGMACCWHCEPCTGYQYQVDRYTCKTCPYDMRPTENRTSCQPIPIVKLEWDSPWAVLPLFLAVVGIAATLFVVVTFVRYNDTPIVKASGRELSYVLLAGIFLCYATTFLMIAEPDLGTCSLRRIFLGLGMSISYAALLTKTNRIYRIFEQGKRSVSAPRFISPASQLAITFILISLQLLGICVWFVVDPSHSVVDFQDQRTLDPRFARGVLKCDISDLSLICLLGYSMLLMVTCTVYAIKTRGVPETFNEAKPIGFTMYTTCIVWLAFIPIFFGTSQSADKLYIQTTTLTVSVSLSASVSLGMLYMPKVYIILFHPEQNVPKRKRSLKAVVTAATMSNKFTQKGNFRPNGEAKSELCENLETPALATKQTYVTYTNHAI
Procedure, shortened: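 Male Sprague Dawley rats under isoflurane/nitrous oxide (1.0–1.5% isoflurane) with a tail-vein catheter. Blocker 1, 2 or 3 mg/kg in saline with 10% DMSO, 5% Tween-20, 85% PBS, given 1 min before iv tracer (18–34 MBq). Dynamic PET 60 min, CT for attenuation correction, MLEM reconstruction. Regional time-activity curves; blocking as percent change from baseline scans.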

[6] = biological target: T1, mGluR4; assay: mGluR4 Gi fold shift assay; assay type: cell-based
Procedure, shortened: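 Split-luciferase GloSensor cAMP biosensor read-out of Gi-coupled mGluR4 signalling. L-SOP concentration-response curves were run with test compound at 3.0 μM and the leftward shift measured; efficacy given relative to glutamate maximum. Data from NIMH PDSP, averaged over at least three independent determinations run in triplicate.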

[7] = Log D7.4, scaled-down shake flask method using [^18F]15; assay type: physicochemical; conditions: octanol/phosphate buffer, pH 7.4
Procedure, shortened: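 Radiolabelled test compound (74 kBq) was partitioned between octanol and pH 7.4 phosphate buffer, vortexed 2 min and centrifuged 2 min, and both phases were sampled. An octanol aliquot went into fresh octanol/buffer and the cycle was repeated to give six sets. Gamma counting; Log D = log(octanol counts × 10 / buffer counts).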

[8] = ex vivo biodistribution of [^18F]15; assay type: in vivo; conditions: male Sprague Dawley rats
[9] = biological target: T2, mGluR4; assay: PET imaging of [^18F]15, baseline; assay type: in vivo, Sprague Dawley rats; conditions: rats
[10] = rat liver microsomes with NADPH

**Q.** What does the source list for COc1cc(NC(=O)c2ccccn2)ccc1Cl [Compound 4]?
**A.** The plasma stability: The intact ± SEM at 120 (min%) [1]: 98.2 ± 6.3%; The solution stability: The intact ± SEM at 120 min ([2]; pH = 5.0): 92.7 ± 3.1%; The solution stability: The intact ± SEM at 120 min ([2]; pH = 7.4): 97.3 ± 1.1%; The solution stability: The intact ± SEM at 120 min ([2]; pH = 9.4): 89.1 ± 2.1%

**Q.** Which results are given for CSc1cc(NC(=O)c2ccccn2)ccc1Cl [Compound 13]?
**A.** IC50 ([3]; read-out: IC50±SE, mGluR4 transfected CHO cells, 2 nM [^3H]4, test compound 0.01 nM to 10 μM): 3.5 ± 0.7 nM; The plasma stability: The intact ± SEM at 120 (min%) [1]: 91.5 ± 2.5%; The microsome stability Clint [4, 10]: 54.8 μL/min /mg protein; The microsome stability t1/2 [4, 10]: 25.3 min; The solution stability: The intact ± SEM at 120 min ([2]; pH = 5.0): 85.9 ± 0.8%; The solution stability: The intact ± SEM at 120 min ([2]; pH = 7.4): 87.9 ± 3.4%; The solution stability: The intact ± SEM at 120 min ([2]; pH = 9.4): 89.3 ± 1.3%; blocking of [^18F]15 binding in striatum ([5]; blocking agent 1 mg/kg): 18%; blocking of [^18F]15 binding in striatum ([5]; blocking agent 2 mg/kg): 20%; blocking of [^18F]15 binding in striatum ([5]; blocking agent 3 mg/kg): 28%; blocking of [^18F]15 binding in the whole brain ([5]; blocking agent 1, 2 or 3 mg/kg, 1 min before tracer): 22–25%

**Q.** Which IC50 [3] does the source give for [2H]C([2H])(F)Sc1cc(NC(=O)c2ccccn2)ccc1Cl [Compound 15, N-(4-Chloro-3-((fluoromethyl-d2)thio)phenyl)picolinamide] here?
**A.** 3.5 ± 0.5 nM

**Q.** And the “leftward shift of agonist (L-SOP) response curve” value ([6]; at 3.0 μM)?
**A.** 7.5 fold

**Q.** And the Emax at 3 µM ([6]; read-out: Glu Max efficacy)?
**A.** 98.3%

**Q.** And the logD [7]?
**A.** 3.82

**Q.** And the “The plasma stability: The intact ± SEM at 120 (min%)” value [1]?
**A.** 84.5 ± 10.2%

**Q.** What about the microsomal CLint ([4]; rat, liver microsomes) of the same molecule?
**A.** 24.2 µL/min/mg

**Q.** And the “The solution stability: The intact ± SEM at 120 min” value ([2]; pH = 5.0)?
**A.** 87.1 ± 0.9%

**Q.** And the “The solution stability: The intact ± SEM at 120 min” value ([2]; pH = 7.4)?
**A.** 88.3 ± 1.9%

**Q.** What about the “The solution stability: The intact ± SEM at 120 min” value ([2]; pH = 9.4) of the same molecule?
**A.** 84.3 ± 1.8%

**Q.** For COc1ccc([C@@H]2Sc3ccccc3N(CCN(C)C)C(=O)[C@@H]2OC(C)=O)cc1 [Diltiazem], which “The plasma stability: The intact ± SEM at 120 (min%)” value [1] is on record?
**A.** 49.0 ± 10.6%

**Q.** And the “The solution stability: The intact ± SEM at 120 min” value ([2]; pH = 5.0)?
**A.** 94.7 ± 1.4%

**Q.** What about the “The solution stability: The intact ± SEM at 120 min” value ([2]; pH = 7.4) of the same molecule?
**A.** 99.0 ± 5.7%

**Q.** What about the “The solution stability: The intact ± SEM at 120 min” value ([2]; pH = 9.4) of the same molecule?
**A.** 69.8 ± 2.6%

**Q.** For [2H]C([2H])([18F])Sc1cc(NC(=O)c2ccccn2)ccc1Cl [[^18F]15, [^18F]-N-(4-chloro-3-((fluoromethyl-d2)thio)phenyl)-picolinamide], which accumulation in brain ([8]; at 10 min after iv injection) is on record?
**A.** 0.41±0.18 % ID/g

**Q.** What about the accumulation in heart ([8]; at 20 min after iv injection) of the same molecule?
**A.** 0.50±0.08 % ID/g

**Q.** And the accumulation in liver ([8]; at 20 min after iv injection)?
**A.** 1.33±0.12 % ID/g

**Q.** And the accumulation in lungs ([8]; at 20 min after iv injection)?
**A.** 0.58±0.17 % ID/g

**Q.** And the accumulation in kidneys ([8]; at 30 min after iv injection)?
**A.** 0.93±0.57 % ID/g

**Q.** What about the “time of highest accumulation in the thalamus” value ([9]; after administration of the ligand) of the same molecule?
**A.** about 2 min

**Q.** And the “maximum average uptake in the thalamus” value ([9]; time interval 1–10 min after administration)?
**A.** 1.77±0.26 % ID/cc
